One assay deals with five bacterial pathogens. The experiment in a line: Bacterial growth inhibition at single concentration, whole panel. It is filed as cell-based. The conditions noted are these: 32 μg/mL, in words.
The nature of assay [1]: SPR binding of peptides on immobilized liposomes. The conditions noted are these: POPC lipid systems, 100 μM peptide.
A short description of the next assay: Liposome leakage. The settings on record: 20 μM peptide, CF dequenching. An outline of the steps:
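Vesicles: 5 mg DOPC in chloroform, dried under N2, then freeze-dried 2 h to remove residual solvent. The lipid was redissolved in diethyl ether and hydrated in 10 mM HEPES, 100 mM KCl, pH 7.4, containing 50 mM carboxyfluorescein (quenching level). Peptide at 20 μM was mixed with vesicles for 3 min equilibration. Release was followed as the fluorescence dequenching rate.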

In assay [2] the test system is A. baumannii. Description: Bacterial growth inhibition at single concentration. Format: cell-based, Acinetobacter baumannii. The settings on record: 32 μg/mL (15–17 μM), OD600, 18 h.
For assay [3], the system named is S. aureus. Described as above. The conditions noted are these: 32 μg/mL (15–17 μM), OD600, 18 h; in words. It is filed as cell-based, Staphylococcus aureus.
Assay [4] has as its system S. aureus. The experiment in a line: MIC, whole cell growth inhibition dose response. It is filed as cell-based, Staphylococcus aureus. The settings on record: for MIC: Staphylococcus aureus, MRSA.
The next assay relates to E. coli. Description: MIC, whole cell growth inhibition dose response. It is filed as cell-based, Escherichia coli. The conditions noted are these: n=2.
A further assay relates to K. pneumoniae. The experiment in a line: MIC, whole cell growth inhibition dose response. The conditions noted are these: n=2. It is filed as cell-based, Klebsiella pneumoniae.
For assay [5], the system named is A. baumannii. The experiment in a line: MIC, whole cell growth inhibition dose response. It is filed as cell-based, Acinetobacter baumannii. The settings on record: polystyrene 96-well plate, n=2.
Setting [6] is: non-binding surface 96-well plate.

Values after ≈ are worked out from the molar mass of the structure shown. “Also recorded” adds a separate entry of the source. Where two headings read alike, the source gives them in different places.

On to H-(AzPro-Pro)8-NHCH2CH2OH [Peptide 4], for which the “antibacterial activity (growth inhibition) over the bacterial panel” value in the assay on five bacterial pathogens was “considerable loss of activity”.

For the molecule Cbz-(AzPro-Pro)8-OH [Peptide 14], the “antibacterial activity (growth inhibition) over the bacterial panel” value in the assay with five bacterial pathogens is recorded as “considerable loss of activity; also recorded: largely abolishes all activity”.

Consider Cbz-(AzPro-Pro)16-O^tBu [Peptide 11], for which the “antibacterial activity (growth inhibition) over the bacterial panel” value in the assay with five bacterial pathogens is “considerable loss of activity; also recorded: drastic loss in activity”.

With Cbz-(AzPro-Pro)8-NHCH2CH2OH [Peptide 1], the SPR binding response entry in assay [1] is “showed some binding response”. Besides, in “Liposome leakage”, the DOPC liposome leakage amounted to 13%. Also, the “A. baumannii growth inhibition” value in the assay on A. baumannii [2] amounted to 38%. The “antibacterial activity (growth inhibition) over the bacterial panel” value in the assay with five bacterial pathogens is recorded as “highest activity”.

Regarding Boc-(Pro-AzPro)4-H [Peptide 22], the “antibacterial activity (growth inhibition) over the bacterial panel” value in the assay on five bacterial pathogens was “little inhibition”.

As for Ac-(AzPro-Pro)8-NHCH2CH2OH [Peptide 2], the SPR binding response result in [1] is “showed some binding response”. The “antibacterial activity (growth inhibition) over the bacterial panel” value in the assay on five bacterial pathogens was “considerable loss of activity”.

As for “Formyl-(AzPro-Pro)7-NHCH2CH2OH [Peptide 5]”, the “antibacterial activity (growth inhibition) over the bacterial panel” value with five bacterial pathogens is reported as “largely abolishes all activity”.

As for HCl.H-(Pro-AzPro)4-Cbz [Peptide 23], in the assay with five bacterial pathogens, the “antibacterial activity (growth inhibition) over the bacterial panel” value was “little inhibition”.

Cbz-(AzPro-Pro)4-OH [Peptide 19]: in the assay on five bacterial pathogens, the “antibacterial activity (growth inhibition) over the bacterial panel” value is “little inhibition”.

H-(AzPro-Pro)4-O^tBu [Peptide 20]: the “antibacterial activity (growth inhibition) over the bacterial panel” value in the assay on five bacterial pathogens is on record as “largely abolishes all activity”.

Boc-(Pro-AzPro)8-Cbz [Peptide 10]: the SPR binding response result in assay [1] is reported as “showed some binding response”.

HCl. H-(Pro-AzPro)8-Cbz [Peptide 16]: in the assay with A. baumannii [2], the “A. baumannii growth inhibition” value is given as “some activity”. Further, in the assay with S. aureus [3], the “S. aureus growth inhibition” value was “some activity”.

In the case of H-(Pro-AzPro)8-H [Peptide 9], the “antibacterial activity (growth inhibition) over the bacterial panel” value in the assay with five bacterial pathogens was “highest activity”.

For `CN[C@H](CC(C)C)C(=O)N[C@H]1C(=O)N[C@@H](CC(N)=O)C(=O)N[C@H]2C(=O)N[C@H]3C(=O)N[C@H](C(=O)N[C@H](C(=O)O)c4cc(O)cc(O)c4-c4cc3ccc4O)[C@H](O)c3ccc(c(Cl)c3)Oc3cc2cc(c3O[C@@H]2O[C@H](CO)[C@@H](O)[C@H](O)[C@H]2O[C@H]2C[C@](C)(N)[C@H](O)[C@H](C)O2)Oc2ccc(cc2Cl)[C@H]1O` [Vancomycin], the minimal inhibitory concentration (MIC) in the assay with S. aureus [4] (read-out: MIC S. aureus MRSA NBS plate) and with S. aureus [4] (read-out: MIC S. aureus MRSA PS plate) was 2 µg/mL (≈ 1.38 µM) each time.

For the molecule Cbz-(AzPro-Pro)8-O^tBu [Peptide 8], the SPR binding response entry in [1] is given as “showed some binding response”. Also, the “antibacterial activity (growth inhibition) over the bacterial panel” value in the assay on five bacterial pathogens is on record as “highest activity”.

Turning to Colistin, the “MIC E. coli FDA Control NBS plate” value with E. coli (setting [6]) stood at 0.016 µg/mL. Also, in the assay with E. coli (polystyrene 96-well plate), the “MIC E. coli FDA Control PS plate” value was 0.125 µg/mL. In addition, the “MIC K. pneumoniae MDR NBS plate” value against K. pneumoniae (setting [6]) is 0.06 µg/mL. Besides, the “MIC K. pneumoniae MDR PS plate” value in the assay on K. pneumoniae (polystyrene 96-well plate) was determined as 0.25 µg/mL. Further, in the assay on A. baumannii [5], the “MIC A. baumannii Type PS plate” value stood at 1 µg/mL. In addition, in the assay with S. aureus [4] (non-binding surface 96-well plate, n=2), the “MIC S. aureus MRSA NBS plate” value is greater than 32 µg/mL. Also, in the assay on S. aureus [4] (polystyrene 96-well plate, n=2), the “MIC S. aureus MRSA PS plate” value was greater than 32 µg/mL.

Turning to “Formyl-(AzPro-Pro)6-NHCH2CH2OH [Peptide 6]”, in the assay with five bacterial pathogens, the “antibacterial activity (growth inhibition) over the bacterial panel” value was “largely abolishes all activity”.

As for Boc-(Pro-AzPro)8-H.HCl [Peptide 17], the “A. baumannii growth inhibition” value in the assay with A. baumannii [2] is “some activity”. Moreover, in the assay with S. aureus [3], the “S. aureus growth inhibition” value was “some activity”.

Turning to Cbz-(AzPro-Pro)4-O^tBu [Peptide 18], in the assay with five bacterial pathogens, the “antibacterial activity (growth inhibition) over the bacterial panel” value is “little inhibition”.

For the molecule “Cbz-(AzPro-Pro)8-(N-Methyl AzPro) [Peptide 13]”, the “antibacterial activity (growth inhibition) over the bacterial panel” value in the assay with five bacterial pathogens was “highest activity”.

A word on the MIC: it is the least concentration at which growth counts as inhibited.

The values are drawn from paper PMC8366898 (European journal of medicinal chemistry, 2018).
